Assay outcomes (PubChem)
Rows were chosen to be rich in hits. Some 2.8% of all compounds tested hit in one or more screens of this group.
T cruzi repl: inhibitors of intracellular T. cruzi growth, primary screen, luminescence, NIH3T3 host cells | inhibition, % (no concentration beside the values) | AID 1885, 2009 | T. cruzi beta-gal in NIH3T3, 90 h | 300,000 tested, 1.4% active;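 active means mean inhibition across valid replicates above about 55%, limit read from the data; inconclusive means mean below that limit but half or more replicates reach it; inactive means mean below it, under half of replicates reach it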;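 further: signal also drops with host cell toxicity which is not excluded here; 0% = plate median of DMSO wells and 100% = zero luminescence signal; higher percent means less beta-gal luminescence so fewer parasites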
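System: NIH/3T3 fibroblasts plus reporter T. cruzi. Medium: DMEM plus 2% FBS. Probe or stimulus: 5000 reporter trypomastigotes per well. Compound: single 50 nL compound addition per well in DMSO. Incubation: co-culture of at least 90 h after 3 h attachment. Detection: GalScreen β-gal luminescence, detergent lysis, 60 min. Evaluation: parasite load inhibition, %.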
pCIP destab: p/CIP-EGFP fusion destabilizers, primary screen, fluorescence, F442A cells; Q05BA5; 16 h; decrease of EGFP signal, % at 10 µM; 290,000 tested, 0.01% active;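 active means EGFP signal decrease of at least 30% at 10 µM or well 3 SD below plate mean, unless failing retest; inactive means the rest, including hits failing retest or dose response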
Target sequence (Q05BA5 1-1403): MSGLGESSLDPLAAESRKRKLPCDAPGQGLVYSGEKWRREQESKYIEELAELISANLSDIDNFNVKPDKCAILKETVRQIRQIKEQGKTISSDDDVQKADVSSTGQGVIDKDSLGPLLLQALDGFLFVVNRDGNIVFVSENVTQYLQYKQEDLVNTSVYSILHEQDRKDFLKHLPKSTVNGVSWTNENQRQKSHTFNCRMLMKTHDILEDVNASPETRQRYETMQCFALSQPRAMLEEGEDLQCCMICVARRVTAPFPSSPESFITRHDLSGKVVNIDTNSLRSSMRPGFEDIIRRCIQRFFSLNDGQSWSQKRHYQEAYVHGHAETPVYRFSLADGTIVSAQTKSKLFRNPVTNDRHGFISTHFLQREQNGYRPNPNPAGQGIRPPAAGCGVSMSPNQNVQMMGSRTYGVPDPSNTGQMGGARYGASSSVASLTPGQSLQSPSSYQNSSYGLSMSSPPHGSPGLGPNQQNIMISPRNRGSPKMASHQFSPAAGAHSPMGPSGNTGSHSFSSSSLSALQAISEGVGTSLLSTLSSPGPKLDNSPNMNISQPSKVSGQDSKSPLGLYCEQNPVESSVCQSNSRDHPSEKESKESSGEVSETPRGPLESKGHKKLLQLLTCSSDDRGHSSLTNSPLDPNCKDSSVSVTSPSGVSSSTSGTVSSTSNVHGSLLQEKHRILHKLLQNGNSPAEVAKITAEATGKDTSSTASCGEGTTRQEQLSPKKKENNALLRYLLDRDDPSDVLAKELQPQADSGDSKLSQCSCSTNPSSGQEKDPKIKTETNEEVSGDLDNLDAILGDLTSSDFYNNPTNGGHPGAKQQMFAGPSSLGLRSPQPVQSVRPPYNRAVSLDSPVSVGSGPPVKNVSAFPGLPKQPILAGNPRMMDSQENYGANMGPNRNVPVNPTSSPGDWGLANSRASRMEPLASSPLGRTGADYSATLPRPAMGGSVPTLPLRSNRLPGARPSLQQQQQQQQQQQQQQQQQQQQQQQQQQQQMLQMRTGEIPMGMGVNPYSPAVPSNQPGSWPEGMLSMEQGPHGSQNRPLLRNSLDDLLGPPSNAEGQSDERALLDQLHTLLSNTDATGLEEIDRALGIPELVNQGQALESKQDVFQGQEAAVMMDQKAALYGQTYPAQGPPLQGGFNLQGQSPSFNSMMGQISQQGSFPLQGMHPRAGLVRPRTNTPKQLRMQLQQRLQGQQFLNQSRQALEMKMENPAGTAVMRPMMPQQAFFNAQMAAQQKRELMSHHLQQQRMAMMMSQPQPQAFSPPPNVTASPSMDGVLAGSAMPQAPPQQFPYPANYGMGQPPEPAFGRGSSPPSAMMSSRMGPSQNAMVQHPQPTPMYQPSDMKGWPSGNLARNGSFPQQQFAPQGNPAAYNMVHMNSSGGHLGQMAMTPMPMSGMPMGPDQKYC
PP1 counter: PP1-alpha phosphatase inhibitors, primary screen, counter-screen for PP5 inhibitor project, biochemical, fluorescence, OMFP substrate, single point | Serine/threonine-protein phosphatase PP1-alpha catalytic subunit (Homo sapiens), P62136 | purified PP1alpha | inhibition, % at 6.7 µM | 320,000 tested, 0.9% active;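 active means inhibition above the mean inhibition of all tested compounds plus 3 SD, computed separately for each screening campaign, cut at about 15% in these data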
AI-2 QS modul: Vibrio harveyi AI-2 quorum sensing modulators, primary screen, JMH597 strain, luminescence/OD600 ratio | Vibrio harveyi JMH597 AI-2 luminescence/OD600 ratio, 9 h; stronger effect = lower value; strain lacks LuxN and CqsS sensors; 0 = neutral-control median | activity change, % at 7.5 µM | 300,000 tested, 0.4% active | AID 2094, 2009; in the data active means activity change below about -75%, passing the limit was not always enough; inconclusive means no clear call, values can overlap the other calls;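 further: luminescence divided by OD600 gain over 9 h not by final OD600 alone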
UBC13 inh: UBC13 polyubiquitin chain formation inhibitors, primary screen, biochemical, TR-FRET, uHTS; Ubiquitin-conjugating enzyme E2 N (Homo sapiens), P61088; inhibition, % at 20 µM; 330,000 tested, 0.47% active; AID 485273, 2010; in the data active means inhibition above about 45%, passing the limit was not always enough; inconclusive means no clear call, values can overlap the other calls
* = called active by the depositor; ? = inconclusive; · = no result shown.

SMILES	T cruzi repl	pCIP destab	PP1 counter	AI-2 QS modul	UBC13 inh
COC(=O)c1ccc(N/C=C/C(=O)c2ccccc2)cc1	-7.3	-6.6	-4.0	-8.8	4.8
Nc1nc(Cl)cc(N2CCC(c3cc(-c4ccc(Cl)cc4)n[nH]3)CC2)n1	58.2*	-25.1	1.6	3.1	40.3
CCN(Cc1ccncc1)C(=O)c1cc(COc2ccc(C)c(C)c2)on1	56.2*	-7.8	-4.4	-5.2	5.2
C=CCn1c(O)c(N=NC(=S)Nc2ccccc2F)c2ccccc21	48.7	-17.9	0.4	-9.5	-38.7
C=CCn1c(O)c(N=NC(=S)Nc2ccccc2F)c2cc(S(=O)(=O)N3CCOCC3)ccc21	57.5*	0.8	1.3	39.7	-13.9
COc1ccc(N2CCN(C(CNS(=O)(=O)c3cc(F)ccc3F)c3cccnc3)CC2)cc1 (stereo unspecified)	69.6*	-13.1	-1.2	30.8	4.8
O=C(COc1ccccc1Cl)Nc1cnn(Cc2ccccc2)c1	-3.8	-3.0	-1.9	31.3	-0.1
O=C(CN1C(=O)COc2ccc(Cl)cc21)N1CCCCC1	-7.4	-6.4	-4.2	15.4	16.0
CCOC(=O)c1c(NC(=O)c2c(-c3ccccc3)noc2C)sc(C)c1-c1ccccc1	63.1*	-2.7	-1.8	11.7	43.9
CCOC(=O)C1=C(c2ccccc2)O/C(=C(/C#N)C(F)(F)F)S1	70.1*	-44.2	-2.0	6.7	7.7
O=C(Oc1c(CN2CCOCC2)cc(Cl)c2cccnc12)c1ccccc1F	74.2*	7.2	10.5	-10.6	8.0
COc1ccc(NS(=O)(=O)c2cccc(NC(=O)COc3ccc(OC)cc3)c2)cc1	-11.3	-8.4	3.3	-83.3*	-4.9
CCc1nc2ccccc2c(C(=O)OCC(=O)N(CCOC)c2c(N)n(Cc3ccccc3)c(=O)[nH]c2=O)c1C	·	·	·	·	2.0
C=CCNCC(=O)N1N=C(c2ccc3ccccc3c2)CC1c1ccc(OC)cc1 (stereo unspecified)	46.4	-9.9	9.0	3.6	25.1
COc1ccc(S[C@@H](CCN2CC[C@H](NC(=O)OCc3ccccc3)CCC2=O)c2ccccc2)cc1	·	·	·	·	3.4
O=C(COc1ncnc2cc([N+](=O)[O-])ccc12)NCCc1ccc(Cl)cc1	55.7*	-7.3	8.8	51.3	-2.6
COc1ccc(/C=C/C(=O)NC(=S)NCc2ccccc2)cc1OC	3.7	-18.4	15.5*	12.8	-6.5
Cc1nn2c(NCCCN(C)C)c3c(nc2c1-c1ccccc1)CCC3	68.9*	-1.8	2.1	11.0	16.6
CCOc1cc(CNc2ccc(N3CCCCC3)cc2)cc(Br)c1OCC(=O)NC(C)(C)C	57.7*	-12.5	6.1	22.4	2.8
CC1=C(C(N)=O)C(c2cccnc2)n2nc(-c3cccc(C)c3)nc2N1 (stereo unspecified)	65.6*	·	-2.6	9.7	7.0
Cc1cc(C)c2nc(N(CCCN(C)C)C(=O)c3ccc4c(c3)OCCO4)sc2c1	56.9*	·	-3.4	-16.7	15.0
O=C(Nc1ccc(Nc2ccncc2)cc1)c1ccc([N+](=O)[O-])cc1	32.7	-7.2	-0.3	9.8	4.3
COc1ccc(C(=O)Nc2ccc(Cl)cc2F)cc1S(=O)(=O)N1CCCC1	·	·	-3.8	·	2.4
COc1ccccc1NC(=O)c1ccc(NC(=O)Cc2n[nH]c(=O)c3ccccc23)cc1	-9.3	-2.6	-1.8	32.5	23.9
O=C(CSC1=NS(=O)(=O)c2cc(Cl)ccc2N1)NCCc1ccccc1	1.2	·	-1.6	11.4	-15.1
SMILES	T cruzi repl	pCIP destab	PP1 counter	AI-2 QS modul	UBC13 inh
Cc1ccc(Cn2nnc3c(=O)[nH]c(C4CCN(S(=O)(=O)c5ccc(S(=O)(=O)NC6CC6)cc5)CC4)nc32)cc1	5.9	-17.5	16.8*	24.4	0.2
COC(=O)c1ccccc1NC(=O)C1CCN(C(=O)c2cc(OC)c(OC)c(OC)c2)CC1	8.6	-5.0	1.5	0.3	0.0
C[C@H]1CN([C@@H](C)CO)C(=O)c2cccc(NS(=O)(=O)c3ccc(F)cc3)c2O[C@H]1CN(C)S(=O)(=O)c1cn(C)cn1	·	·	·	·	7.6
C/C(=N\NC(=O)c1nnn(-c2nonc2N)c1-c1ccccc1)c1ccccc1O	60.9*	8.6	1.4	15.7	3.8
CC1=C(C(N)=O)C(c2cccs2)n2nc(-c3cccc(C)c3)nc2N1 (stereo unspecified)	-0.2	·	-3.5	24.9	10.3
CC(O)CNc1nc2sc3c(c2c(=O)n1Cc1ccco1)CCCCC3 (stereo unspecified)	3.3	-4.1	-1.5	20.9	23.5
O=C(CCl)N(c1ccccc1)C1CCCCC1	65.0*	-6.1	-5.0	34.0	0.8
COc1cccc(N=Nc2c(N)[nH]n3c(=O)c4c(nc23)CCCC4)c1	4.2	-10.3	16.6*	21.9	-90.7
CCCC(C)c1nnc(NC(=O)COc2ccc3c(c2)OCO3)s1 (stereo unspecified)	-3.8	-7.7	16.5*	·	-4.9
CCOc1cc(CNc2cccc3ccccc23)cc(Br)c1OCC(=O)NC(C)(C)C	54.5*	3.0	8.4	9.3	-10.7
O=C1/C(=C\c2ccco2)SC(=S)N1c1ccc(O)cc1	-0.3	-4.6	-0.2	-57.9	0.9
O=S1(=O)CCN(Cc2ccc(Cl)c(C(F)(F)F)c2)CC1	-5.1	7.6	-1.6	20.1	5.4
CCN(C(=O)COC(=O)Cn1c(C)csc1=O)c1c(N)n(Cc2ccccc2)c(=O)[nH]c1=O	-8.2	·	-7.4	15.6	2.5
COc1ccc2c(c1)sc(=NC(=O)CS(=O)(=O)c1ccc(F)cc1)n2C	63.3*	·	-4.9	7.1	14.4
O=C1C2CCCN2c2ccc(S(=O)(=O)N3CCOCC3)cc2N1Cc1cccc(C(F)(F)F)c1 (stereo unspecified)	13.4	-13.8	30.0*	-1.8	1.2
O=Cc1cn(-c2ccccc2)nc1-c1cc2c(ccc3ccccc32)oc1=O	·	-2.7	-0.3	·	-2.2
COc1cc(CNC2CCCC2)cc(Cl)c1OCc1ccc(F)cc1	33.4	-2.8	1.6	6.2	27.0
COc1ccc(OC)c(CNc2ccc3c(c2)CCC3)c1	70.3*	0.8	12.0	19.3	7.4
COc1cc(/C=C(\C#N)c2nc3ccccc3[nH]2)ccc1Oc1ccc([N+](=O)[O-])cn1	61.6*	-4.3	7.4	15.7	-37.2
N#C/C(=C(/O)c1ccc(Br)s1)c1nc2ccccc2[nH]1	-41.2	-9.4	0.2	10.4	11.2
NNc1nc2ccccc2c(=O)n1Cc1ccccc1	-18.7	-3.9	-1.7	28.1	7.1
O=C(N/N=C\c1c(O)ccc2ccccc12)c1cncc(Br)c1	65.4*	-29.6	12.8	?	-68.9
CCc1ccccc1NC(=O)CCN1C(=O)C2C3CCC(C3)C2C1=O (stereo unspecified)	-10.5	1.8	-1.3	15.8	0.6
O=C(CN(c1cccc(Br)c1)S(=O)(=O)c1ccccc1)N/N=C/c1cc([N+](=O)[O-])ccc1O	-17.9	·	16.5*	49.5	-57.2
CC(=O)c1sc2nc(-c3ccccc3)cc(C)c2c1N	56.5*	-20.1	1.1	20.7	1.9
COc1ccc(NC(=S)NC(NC(=O)c2cccc(C)c2)C(Cl)(Cl)Cl)c([N+](=O)[O-])c1 (stereo unspecified)	·	-11.7	1.5	·	-16.2
C#CCOCCOCCOCCNc1nc(N2CCN(C(=O)[C@H]([C@@H](C)CC)n3cc([C@@H](N)CC(C)C)nn3)CC2)nc(N2CCN(C(=O)[C@H](Cc3cc4ccccc4[nH]3)n3cc([C@@H](N)C(C)CC)nn3)CC2)n1 (stereo partly specified)	4.5	-1.7	·	10.9	80.8*
Cc1ccccc1NC(=O)CCC(=O)N/N=C/c1cc([N+](=O)[O-])ccc1O	-27.8	1.4	4.6	-109.4*	-38.7
